In ChEMBL document CHEMBL1772990, “Biomimetic syntheses and antiproliferative activities of racemic, natural (-), and unnnatural (+) glyceollin I” (2011):

Key:
PC-3 = assay: Antiproliferative activity against androgen receptor-deficient human PC3 cells incubated with 0.6 nM of estradiol and 0.7 nM of testosterone after 48 hrs by sulforhodamine B assay; assay type: functional; settings: PC-3, 48 h
Summary of the method: (§1)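 Sulforhodamine B growth assay with 48 h agent exposure at 37 °C in 5% CO2. Seeding densities were preset to give exponential growth with final OD below 2.0. Percent growth was taken from OD versus matched vehicle-only (0.25% DMSO) controls. GI50 came from a Hill equation fit, with values averaging eight sets of duplicate wells across a concentration range.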

[1] = Antiproliferative activity against estrogen receptor-deficient human NCI-ADR-RES cells incubated with 0.06 nM of estradiol and 0.07 nM of testosterone after 48 hrs by sulforhodamine B assay in presence of fetal bovine serum and NuSerum; assay type: functional; summary of the method: as §1
MCF-12A [2] = assay: Antiproliferative activity against estrogen receptor-deficient human MCF12A cells incubated with 100 nM of estradiol and […] of testosterone after 48 hrs by sulforhodamine B assay in presence of fetal bovine serum and NuSerum
MCF-12A [3] = assay: Antiproliferative activity against estrogen receptor-deficient human MCF12A cells incubated with 0.06 nM of estradiol and 0.07 nM of testosterone after 48 hrs by sulforhodamine B assay in presence of fetal bovine serum and NuSerum; assay type: functional; summary of the method: as §1
MCF-12A [4] = assay: Antiproliferative activity against estrogen receptor-deficient human MCF12A cells incubated with 0.003 nM of estradiol and 0.01 nM of testosterone after 48 hrs by sulforhodamine B assay in presence of 5% fetal bovine serum; assay type: functional
Summary of the method: (§2)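 Low-E2 condition: MCF7 and NCI-ADR-RES cells were precultured at least 4 days in RPMI with 5% FBS and no NuSerum, then seeded in it at 3500 and 6000 cpw. MCF12A cells were seeded at 1600 cpw in their maintenance medium (DMEM/F-12 with insulin, hydrocortisone, EGF, cholera toxin, 5% FBS). Agents were added in 5% FBS RPMI. After 48 h, growth was read by sulforhodamine B OD versus 0.25% DMSO controls, with GI50 from a Hill fit.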

MCF7 [5] = assay: Antiproliferative activity against human MCF7 cells expressing estrogen receptor incubated with 100 nM of estradiol and 0.07 nM of testosterone after 48 hrs by sulforhodamine B assay in presence of fetal bovine serum and NuSerum; assay type: functional; settings: MCF7, 48 h
Summary of the method: (§3)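 High-E2 condition: cells were seeded as for the intermediate-E2 tests. Agents were added in 5% FBS/5% NuSerum medium with E2 added to give 100 nM final during exposure. After 48 h at 37 °C in 5% CO2, sulforhodamine B staining gave percent of matched 0.25% DMSO vehicle-control growth. GI50 came from a Hill equation fit, averaging eight sets of duplicate wells.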

LNCaP = assay: Antiproliferative activity against human LNCAP cells expressing androgen receptor incubated with 0.6 nM of estradiol and 0.7 nM of testosterone after 48 hrs by sulforhodamine B assay; assay type: functional; summary of the method: as §1
MCF7 [6] = assay: Antiproliferative activity against human MCF7 cells expressing estrogen receptor incubated with 0.06 nM of estradiol and 0.07 nM of testosterone after 48 hrs by sulforhodamine B assay in presence of fetal bovine serum and NuSerum; assay type: functional; settings: MCF7, 48 h; summary of the method: as §1
[7] = Antiproliferative activity against estrogen receptor-deficient human NCI-ADR-RES cells incubated with 100 nM of estradiol and 0.07 nM of testosterone after 48 hrs by sulforhodamine B assay in presence of fetal bovine serum and NuSerum; assay type: functional; summary of the method: as §3
DU-145 = assay: Antiproliferative activity against androgen receptor-deficient human DU145 cells incubated with 0.6 nM of estradiol and 0.7 nM of testosterone after 48 hrs by sulforhodamine B assay; assay type: functional; settings: DU-145, 48 h; summary of the method: as §1
MCF7 [8] = assay: Antiproliferative activity against human MCF7 cells expressing estrogen receptor incubated with 0.003 nM of estradiol and 0.01 nM of testosterone after 48 hrs by sulforhodamine B assay in presence of 5% fetal bovine serum; assay type: functional; settings: MCF7, 48 h; summary of the method: as §2
[9] = Antiproliferative activity against estrogen receptor-deficient human NCI-ADR-RES cells incubated with 0.003 nM of estradiol and 0.01 nM of testosterone after 48 hrs by sulforhodamine B assay in presence of 5% fetal bovine serum; assay type: functional; summary of the method: as §2

| Compound | GI50 (PC-3) [µM] | GI50 [1] [µM] | GI50 (MCF-12A [2]) [µM] | GI50 (MCF-12A [3]) [µM] | GI50 (MCF-12A [4]) [µM] | GI50 (MCF7 [5]) [µM] | GI50 (LNCaP) [µM] | GI50 (MCF7 [6]) [µM] | GI50 [7] [µM] | GI50 (DU-145) [µM] | GI50 (MCF7 [8]) [µM] | GI50 [9] [µM] |
| --- | --- | --- | --- | --- | --- | --- | --- | --- | --- | --- | --- | --- |
| CC1(C)C=Cc2c(ccc3c2OC[C@]2(O)c4ccc(O)cc4O[C@H]32)O1 | 47.9 | 44.7 | 46.8 | 38.9 | 38 | 21.4 | 27.5 | 24 | 30.2 | 57.5 | 22.9 | 42.7 |
| CCC(=C(c1ccc(O)cc1)c1ccc(OCCN(C)C)cc1)c1ccccc1 | 7.59 | 6.17 | 3.24 | 3.89 | 3.31 | 3.47 | 8.32 | 1.91 | 7.76 | 10.7 | 1.41 | 4.47 |
| CC1(C)C=Cc2c(ccc3c2OCC2(O)c4ccc(O)cc4OC32)O1 (racemic) | 32.4 | 37.2 | 51.3 | 45.7 | 47.9 | 18.2 | 12.9 | 20 | 45.7 | 29.5 | 17.4 | 41.7 |
| C[C@]12CC[C@@H]3c4ccc(O)cc4C[C@@H](CCCCCCCCC[S+]([O-])CCCC(F)(F)C(F)(F)F)[C@H]3[C@@H]1CC[C@@H]2O (some centres undefined) [FULVESTRANT] | > 100 | > 100 | > 100 | > 100 | > 100 | 794 | 398 | 158 | > 100 | > 100 | < 0.01 | > 100 |
| O=c1c(-c2ccc(O)cc2)coc2cc(O)cc(O)c12 [GENISTEIN] | 42.7 | 17 | 30.2 | 21.9 | 32.4 | 52.5 | 38.9 | 45.7 | 26.9 | 50.1 | 61.7 | 32.4 |
| CC1(C)C=Cc2c(ccc3c2OC[C@@]2(O)c4ccc(O)cc4O[C@@H]32)O1 [GLYCEOLLIN I] | 30.9 | 30.2 | 38 | 27.5 | 33.1 | 15.1 | 11.5 | 13.8 | 29.5 | 36.3 | 13.2 | 24.5 |
| CC/C(=C(\c1ccccc1)c1ccc(OCCN(C)C)cc1)c1ccccc1 [TAMOXIFEN] | 11 | 9.55 | 5.75 | 6.92 | 5.75 | 5.62 | 10 | 2.95 | 11.5 | 13.8 | 2.29 | 5.75 |
